Measurements of several laboratories.
Target: Dual specificity protein kinase CLK1 (CLK1, Homo sapiens, UniProt P49759)

COc1cc(Cl)c(C(=O)N[C@@H](CN[C@H]2CC[C@@H](N)CC2)Cc2ccc(C#N)cc2)cc1-c1ccc(CN[C@H](C)c2ccc(C)cc2)o1 — remaining activity (enzyme activity; inhibitor; 1 µM): 91%
C#Cc1cccc(Nc2ncnc3cc(OCCOC)c(OCCOC)cc23)c1 — remaining signal (cell-free assay; 0.5 µM): 107%
Cc1ccc(C(=O)Nc2ccc(CN3CCN(C)CC3)c(C(F)(F)F)c2)cc1C#Cc1cnc2cccnn12 — remaining activity (enzyme activity; inhibitor; 23.5 nM): 38%
CCCS(=O)(=O)Nc1ccc(F)c(C(=O)c2c[nH]c3ncc(-c4ccc(Cl)cc4)cc23)c1F — inhibition (enzyme activity; inhibitor; 1 µM): < 10%
O=C(Nc1cnn(-c2csc(C(=O)NC3COC3)c2)c1)Nc1c(F)cccc1Cl — remaining activity (enzyme activity; inhibitor; 5 µM): 74.9%
O=C(O)[C@H]1[C@H](Cn2nnc3ccccc3c2=O)CC[C@@H]1C(=O)c1ccc(OCCC2CCOCC2)cc1 — remaining binding (cell-free assay; competition with immobilised ligand; 1 µM): 98%
COc1cc(-c2cc(-c3ccc(N4CCNCC4)cc3)cnc2C)cc(OC)c1OC — inhibition (enzyme activity; inhibitor; 0.1 µM): 1%
O=C(NC[C@@H]1[C@H]2CN(C(=O)OCc3cc(C(F)(F)F)cc(C(F)(F)F)c3)C[C@@H]12)c1ccc2[nH]nnc2c1 — remaining binding (cell-free assay; competition with immobilised ligand; 1 µM): 87%
Cc1ccc(NC(=O)c2ccc(C)c(C(F)(F)F)c2)cc1C#Cc1nn(C2CCC(O)CC2)c2ncnc(N)c12 (stereo not shown) — remaining signal (cell-free assay; 10 µM): 64%
O=C1Nc2ccc(Cl)cc2C1=Cc1cc(Cl)c(O)c(Cl)c1 — remaining signal (cell-free assay; 0.5 µM): 85%
Cc1cnc(NC2CCOCC2)nc1-n1cnc(C(=O)NC(CN)c2cc(F)cc(Cl)c2)c1 (stereo not shown) — remaining activity (enzyme activity; inhibitor; radiometric; 1 µM): 62%
O=C(O)c1cc(-c2ccc(C3CCNCC3)cc2)c2ccc(-c3ccc(C(F)(F)F)cc3)cc2c1 — remaining binding (cell-free assay; competition with immobilised ligand; 1 µM): 100%
Cn1cnc(Br)c1C1=CN(c2ncnc3[nH]cnc23)CCS1 — inhibition (enzyme activity; inhibitor; radiometric; 2 µM): 96.1%
CC(C)(O)[C@H]1CC[C@H](Nc2ccc3ncc(-c4cccc(C(F)(F)F)c4)n3n2)CC1 — remaining activity (enzyme activity; inhibitor; 1 µM): 8.45%
CC(C)(C)c1nc(-c2cccc(NS(=O)(=O)c3c(F)cccc3F)c2F)c(-c2ccnc(N)n2)s1 — remaining activity (enzyme activity; inhibitor; radiometric; 1 µM): 89%
COc1cc2c(Nc3ccc(Br)cc3F)ncnc2cc1OCC1CCN(C)CC1 — remaining signal (cell-free assay; 0.5 µM): 105%
CNCc1ccccc1-c1csc([C@@H](C)Nc2nc(C)nc3cc(OC)c(OC)cc23)c1 — remaining binding (cell-free assay; competition with immobilised ligand; 1 µM): 98%
COc1cc2ncnc(Nc3ccc(Oc4ccccc4)cc3C)c2cc1OC — inhibition (enzyme activity; inhibitor; 1 µM): 3%
CC(=O)N1CCC(c2ccc(C(=O)NC(=N)N)cc2C(F)(F)F)CC1 — remaining binding (cell-free assay; competition with immobilised ligand; 1 µM): 100%
O=C1NC(=O)c2cc(Nc3ccc(F)cc3)c(Nc3ccc(F)cc3)cc21 — remaining signal (cell-free assay; 0.5 µM): 102%
Cc1nc(Cc2cccc(C(F)(F)F)c2)sc1-c1ccc(C(N)=O)nc1 — remaining binding (cell-free assay; competition with immobilised ligand; 1 µM): 83%
c1nc2c(Nc3ccc4c(c3)OCCO4)nc(Nc3ccc4c(c3)OCCO4)nc2[nH]1 — activity vs control (enzyme activity; inhibitor; 10 µM): 2.2%
